Reference: paper PMC4822987 (Acta crystallographica. Section F, Structural biology …, 2016)

How the values were obtained:
S. mansoni arginase = settings: relative to ABH, ref Hai et al., 2014; cited from earlier work
human arginase II = settings: relative to ABH, ref Golebiowski et al., 2013; cited from earlier work
[1] = biological target: Leishmania mexicana arginase (LmARG) (Leishmania mexicana, UniProt Q6TUJ5); experiment: Inhibitory activity assay, colorimetric arginase activity; type: biochemical
How it was run: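 Recombinant LmARG (1 µM) started the reaction in 50 mM EPPS pH 8.0 with 100 µM MnCl2 and 30 mM L-arginine at 21°C. After 20 min it was stopped with H2SO4/H3PO4 acid plus α-isonitrosopropiophenone dye, then heated at 90°C for 1 h. Urea was read at 550 nm. Ki came from IC50 via Cheng–Prusoff, with Km from 0.5–150 mM arginine.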

human arginase I = settings: relative to ABH, ref Van Zandt et al., 2013; cited from earlier work

## N[C@](CCCCB(O)O)(CCN1CCCCC1)C(=O)O [ABHPE, (R)-2-amino-6-borono-2-[2-(piperidin-1-yl)ethyl]hexanoic acid]
S. mansoni arginase
  improved affinity in comparison with parent inhibitor ABH: 5.0 fold
Human arginase II
  improved inhibitory potency in comparison with parent inhibitor ABH: 3.8 fold
[1]
  IC50: 2100 ± 300 nM
  Ki: 1400 ± 200 nM
Human arginase I
  improved inhibitory potency (IC50) in comparison with parent inhibitor ABH: 6.5 fold

## N[C@@](CCCCB(O)O)(C(=O)O)C1CCN(Cc2ccc(Cl)c(Cl)c2)CC1 (racemic) [ABHDP, (R)-2-amino-6-borono-2-[1-(3,4-dichlorobenzyl)piperidin-4-yl]hexanoic acid]
S. mansoni arginase
  improved affinity in comparison with parent inhibitor ABH: 2.4 fold
Human arginase II
  improved inhibitory potency in comparison with parent inhibitor ABH: 7.4 fold
[1]
  IC50: 1700 ± 400 nM
  Ki: 1100 ± 300 nM
Human arginase I
  improved inhibitory potency (IC50) in comparison with parent inhibitor ABH: 7.4 fold

## N[C@@H](CCCCB(O)O)C(=O)O [ABH, 2-(S)-amino-6-boronohexanoic acid, reference compound]
[1]
  IC50: 1300 ± 200 nM
  Ki: 900 ± 100 nM
